Measured values published in ChEMBL document CHEMBL1152886, “Water-soluble prodrugs of an Aurora kinase inhibitor” (Bioorg Med Chem Lett, 2009).
In brackets after ≈: the same amount, converted by molar mass.

Columns and labels:
[1] = Chemical stability assessed as compound remaining in DMSO after 8 hrs; assay type: physicochemical; details: read-out: Stability
Method in brief: (§1)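 Compound held 8 h at room temperature in DMSO or in pH 7.4 buffer. Percent remaining determined by LC/MS.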

[2] = Chemical stability assessed as compound remaining in aqueous buffer at pH 7.4 after 8 hrs; assay type: physicochemical; details: read-out: Stability; method in brief: as §1
[3] = Aqueous solubility at pH 3.2; assay type: physicochemical; details: aqueous solution
Method in brief: (§2)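 Thermodynamic solubility from a slurry. Sonicated 20 min at room temperature, 10 min at 50 °C, then 10 min at room temperature, and agitated at least two days at room temperature. Residual solid was checked for crystallinity by polarized light microscopy. Slurry centrifuged 15,000 rpm at 20 °C for 20 min. Supernatant assayed by HPLC and its pH measured. Values are typically means of two measurements.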

[4] = Half life in Sprague-Dawley rat at 5 mg/kg, iv; assay type: ADME, organism-based; parameters: dose 5 mg/kg, route intravenous; details: in vivo
Method in brief: (§3)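 Male Sprague–Dawley rats (n = 3) dosed iv, prodrug at a dose equivalent to 5 mg/kg of parent, compared with an equivalent iv dose of parent. Plasma profiles of both prodrug and released parent were determined, giving AUC_INF and elimination half-life.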

[5] = AUC (0 to infinity) in Sprague-Dawley rat at 5 mg/kg, iv; assay type: ADME, organism-based; parameters: time infinity, dose 5 mg/kg, route intravenous; details: plasma; method in brief: as §3
[6] = AUC (0 to infinity) in Sprague-Dawley rat at 10 mg/kg, po; assay type: ADME, organism-based; parameters: time infinity, dose 10 mg/kg, route oral; details: plasma
Method in brief: (§4)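 Male Sprague–Dawley rats (n = 3) dosed orally, prodrug at a dose equivalent to 10 mg/kg of parent, compared with an equivalent oral dose of parent. Parent levels measured in plasma; AUC_INF derived from the plasma profile. Bioavailability is expressed with respect to the parent compound.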

[7] = Oral bioavailability in Sprague-Dawley rat at 10 mg/kg; assay type: ADME, organism-based; details: in vivo; method in brief: as §4
[8] = Aqueous solubility at pH 7.8; assay type: physicochemical; details: aqueous solution; method in brief: as §2
[9] = Permeability across MDCK cells; assay type: ADME, cell-based, Canis lupus familiaris; details: dog, read-out: permeability
[10] = Aqueous solubility at pH 2.5; assay type: physicochemical; details: aqueous solution; method in brief: as §2
[11] = Aqueous solubility at pH 3.5; assay type: physicochemical; details: aqueous solution; method in brief: as §2

SMILES | remaining at 8 h [1] | remaining at 8 h [2] | solubility [3] | further results
CNCC(=O)OCn1cc(CCNc2ncnc3ccsc23)s/c1=N\C(=O)Nc1cccc(Cl)c1 | 0% | 0% |  | 
CC(C)C(=O)OCn1cc(CCNc2ncnc3ccsc23)s/c1=N\C(=O)Nc1cccc(Cl)c1 |  |  | 170 µg/mL (≈ 320 µM) | 
CC(C)(C)C(=O)OCn1cc(CCNc2ncnc3ccsc23)s/c1=N\C(=O)Nc1cccc(Cl)c1 | 100% | 100% | 280 µg/mL (≈ 514 µM) | 
O=C(/N=c1\sc(CCNc2ncnc3ccsc23)cn1COC(=O)C1CCNCC1)Nc1cccc(Cl)c1 | 84% | 52% |  | 
O=C(/N=c1\sc(CCNc2ncnc3ccsc23)cn1COC(=O)CC1CCNCC1)Nc1cccc(Cl)c1 | 100% | 100% |  | solubility [11]: 2500 µg/mL (≈ 4270 µM)

More lines, main results first:

remaining at 8 h [1] | remaining at 8 h [2] | solubility [3] | SMILES | further results
 |  | 14 µg/mL | CS(=O)(=O)O.O=C(Nc1cccc(Cl)c1)Nc1ncc(CCNc2ncnc3ccsc23)s1 [SNS-314 MESYLATE] | half-life [4]: 2.1 h; AUC(0-inf) [5]: 2090 ng·h/mL; AUC(0-inf) [6]: 3650 ng·h/mL; bioavailability [7]: 72%
100% | 100% |  | O=C(/N=c1\sc(CCNc2ncnc3ccsc23)cn1COP(=O)(O)O)Nc1cccc(Cl)c1 | solubility [8]: 4700 µg/mL (≈ 8690 µM); half-life [4]: 0.5 h; AUC(0-inf) [5]: 1910 ng·h/mL; AUC(0-inf) [6]: 2200 ng·h/mL; bioavailability [7]: 44%; Papp [9]: < 1 ×10⁻⁶ cm/s
100% | 100% |  | CC(=O)OCn1cc(CCNc2ncnc3ccsc23)s/c1=N\C(=O)Nc1cccc(Cl)c1 | solubility [10]: 120 µg/mL (≈ 239 µM)
